Reference: ChEMBL document CHEMBL1130352, “3-[[(4-Aryl-1-piperazinyl)alkyl]cyclohexyl]-1H-indoles as dopamine D2 partial agonists and autoreceptor agonists” (J Med Chem, 1997)
Calls of active or inactive are those of the source. No cut-off for these calls is given here.

Experiments:
D(2) dopamine receptor [1] = biological target: T1, D(2) dopamine receptor (Rattus norvegicus, UniProt P61169); assay: In vitro binding affinity for dopamine receptor D2 on rat striatal membranes by [3H]spiperone displacement.; parameters: species or system Striatum, Membrane
How it was run: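 Displacement of [3H]spiperone (0.2 nM final) from rat striatal membranes; nonspecific binding defined with 1 μM (+)-butaclamol. IC50 determined, reported as Ki.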

Mus musculus [2] = assay: In vivo inhibition of locomotor activity in mice following i.p. administration.; type: functional; settings: ip
How it was run: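 Mice dosed ip, then immediately tested for 1 h in darkened cylindrical photobeam chambers. Activity expressed as percent inhibition versus vehicle-treated mice. ED50 with 95% confidence range from three to six doses, 6–18 animals per dose.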

Rattus norvegicus [3] = assay: Percent reversal of DOPA levels in the striatum of gamma-butyrolactone-treated rats at 10 mg/kg by intraperitoneal route; type: functional
How it was run: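 Male Long Evans rats received 10 mg/kg ip 1 h before sacrifice, with GBL (750 mg/kg ip) and NSD 1015 (100 mg/kg ip) 30 min before sacrifice. Striatal DOPA was quantified by HPLC-electrochemical detection and expressed as percent reversal between GBL + NSD 1015 (0%) and vehicle + NSD 1015 (100%) controls; n = 4-5 rats.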

Rattus norvegicus [4] = species on record: Rattus norvegicus; assay: Inhibition of spontaneous locomotor activity after peroral injection into rat; type: functional
How it was run: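 Rats dosed orally before a 30 min test in darkened cylindrical photobeam chambers. Percent inhibition of activity relative to vehicle-treated rats; ED50 with 95% confidence range from three to six doses, 6–18 animals per dose.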

Rattus norvegicus [5] = assay: Percent reversal of DOPA synthesis in the striatum of gamma-butyrolactone-treated rats at 10 mg/kg by intraperitoneal route; Increase; type: functional, organism-based; parameters: dose 10 mg/kg
How it was run: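 Male Long Evans rats given compound ip 1 h before sacrifice; GBL (750 mg/kg ip) plus NSD 1015 (100 mg/kg ip) 30 min before sacrifice. Striatal DOPA measured by HPLC with electrochemical detection. Result given as percent reversal between the GBL + NSD 1015 control (0%) and the vehicle + NSD 1015 control (100%); n = 4–5 animals.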

Rattus norvegicus [6] = assay: Inhibition of spontaneous locomotor activity after intraperitoneal injection into rat at 30 mg/kg; type: functional; settings: ip
Rattus norvegicus [7] = assay: Inhibition of spontaneous locomotor activity after intraperitoneal injection into rat at 3 mg/kg; type: functional; settings: ip
Rattus norvegicus [8] = species on record: Rattus norvegicus; assay: Inhibition of spontaneous locomotor activity after peroral injection into rat; Stimulation of locomotory activity; type: functional, organism-based
D(4) dopamine receptor = biological target: T2, D(4) dopamine receptor (Homo sapiens, UniProt P21917); assay: In vitro binding affinity towards human recombinant Dopamine receptor D4 expressed in CHO-K1 cells was determined using [3H]spiperone as radioligand; type: cell-based
T2 sequence (P21917 whole entry): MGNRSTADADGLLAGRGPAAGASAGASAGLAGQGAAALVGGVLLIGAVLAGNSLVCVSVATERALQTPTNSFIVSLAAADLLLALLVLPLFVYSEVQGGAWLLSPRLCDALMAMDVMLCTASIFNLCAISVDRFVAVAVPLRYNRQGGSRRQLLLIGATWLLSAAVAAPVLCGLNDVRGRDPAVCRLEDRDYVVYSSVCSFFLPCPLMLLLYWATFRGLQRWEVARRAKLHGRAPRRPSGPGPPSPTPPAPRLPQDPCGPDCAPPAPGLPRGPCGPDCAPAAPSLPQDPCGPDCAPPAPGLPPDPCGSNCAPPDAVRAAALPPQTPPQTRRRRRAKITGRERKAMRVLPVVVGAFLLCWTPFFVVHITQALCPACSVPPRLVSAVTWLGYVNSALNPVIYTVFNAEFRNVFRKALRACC
How it was run: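 CHO K1 cells stably transfected with human recombinant DA D4.2 receptor subtype; membranes incubated with [3H]spiperone (0.2 nM final); Ki values determined.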

Rattus norvegicus [9] = assay: Decrease in dopamine neuronal firing rate in rats after intraperitoneal injection of 2.5 mg/kg; type: functional; parameters: scale not given: the % may be the effect or the level left
Mus musculus [10] = assay: Inhibition of apomorphine-induced climbing in mice after intraperitoneal injection; type: functional; settings: ip
How it was run: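 Mice received apomorphine 1 mg/kg sc and returned to cages. Test compound or vehicle given ip 5 min later, and climbing scored 10 min after that; ED50 in mg/kg ip.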

[11] = Decrease in squirrel monkey striatal dopamine overflow measured via in vivo microdialysis after administering a dose of 3 mg/kg intraperitoneally; type: functional; parameters: scale not given: the % may be the effect or the level left; settings: route intraperitoneal
D(3) dopamine receptor = D(3) dopamine receptor (Homo sapiens, UniProt P35462); assay: In vitro binding affinity towards human recombinant Dopamine receptor D3 receptor expressed in CHO-K1 cells was determined using [3H]spiperone as radioligand
Rattus norvegicus [12] = species on record: Rattus norvegicus; assay: Compound was evaluated for ability to reverse gamma-butyrolactone (GBL)-induced sunthesis of DOPA in rat corpus striatum; type: functional
How it was run: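 Male Long Evans rats dosed 1 h before sacrifice; GBL 750 mg/kg ip plus NSD 1015 100 mg/kg ip given 30 min before sacrifice. Striatal DOPA measured by HPLC with electrochemical detection. ED50 read graphically as the dose giving 50% reversal of the GBL-induced rise in DOPA accumulation; 0% = GBL + NSD 1015, 100% = vehicle + NSD 1015.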

Rattus norvegicus [13] = assay: Decrease of rat striatal dopamine overflow after intraperitoneal injection of 10 mg/kg measured via in vivo microdialysis; type: functional; parameters: scale not given: the % may be the effect or the level left
How it was run: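 Adult male Sprague-Dawley rats (200-250 g) under urethane in a stereotaxic frame, with a 4 mm probe in striatum perfused with artificial CSF at 2 μL/min. Dialysate collected every 20 min and assayed for catecholamines by HPLC-electrochemical detection, after 10 mg/kg ip; n = 4.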

Rattus norvegicus [14] = assay: Stereotypy in rats (intraperitoneal); type: functional; settings: ip
How it was run: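 A trained observer rated rats for repetitive sniffing, licking and gnawing, 30 s per rat; a behaviour counted only if continuously present for at least 15 s. Rats observed 1 h after the test compound, then given the D1 agonist SKF 38393 and observed for another hour.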

[15] = Inhibition of sidman avoidance in squirrel monkey after peroral administration; type: functional; settings: po
How it was run: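 Squirrel monkeys dosed orally; conditioned (Sidman) avoidance recorded for 6 h. Effect expressed as percent avoidance responding relative to control performance over the 4 h of peak effect; ED50 in mg/kg po.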

D(2) dopamine receptor [16] = biological target: T1, D(2) dopamine receptor; assay: Binding affinity was determined in vitro on rat striatum using [3H]N-propylnorapomorphine against Dopamine receptor D2; type: tissue-based
How it was run: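 Rat striatal membranes; [3H]-NPA agonist radioligand at 0.35 nM final, labelling high-affinity state D2 sites; nonspecific binding defined with 2 μM (+)-butaclamol. IC50 determined by displacement, reported as Ki (nM).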

T1 sequence (P61169 whole entry): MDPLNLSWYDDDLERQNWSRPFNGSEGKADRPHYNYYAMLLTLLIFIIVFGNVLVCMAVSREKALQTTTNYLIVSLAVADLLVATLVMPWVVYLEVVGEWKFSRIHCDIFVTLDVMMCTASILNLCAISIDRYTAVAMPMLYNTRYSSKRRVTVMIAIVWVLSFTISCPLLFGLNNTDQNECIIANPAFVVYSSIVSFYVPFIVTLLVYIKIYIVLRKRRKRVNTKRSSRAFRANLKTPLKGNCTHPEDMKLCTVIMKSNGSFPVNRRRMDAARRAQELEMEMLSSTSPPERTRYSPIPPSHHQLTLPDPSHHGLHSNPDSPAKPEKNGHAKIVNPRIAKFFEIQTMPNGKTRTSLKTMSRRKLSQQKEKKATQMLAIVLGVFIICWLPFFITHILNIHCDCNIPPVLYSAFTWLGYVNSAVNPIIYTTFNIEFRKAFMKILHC
D(3) dopamine receptor, sequence (P35462 whole entry): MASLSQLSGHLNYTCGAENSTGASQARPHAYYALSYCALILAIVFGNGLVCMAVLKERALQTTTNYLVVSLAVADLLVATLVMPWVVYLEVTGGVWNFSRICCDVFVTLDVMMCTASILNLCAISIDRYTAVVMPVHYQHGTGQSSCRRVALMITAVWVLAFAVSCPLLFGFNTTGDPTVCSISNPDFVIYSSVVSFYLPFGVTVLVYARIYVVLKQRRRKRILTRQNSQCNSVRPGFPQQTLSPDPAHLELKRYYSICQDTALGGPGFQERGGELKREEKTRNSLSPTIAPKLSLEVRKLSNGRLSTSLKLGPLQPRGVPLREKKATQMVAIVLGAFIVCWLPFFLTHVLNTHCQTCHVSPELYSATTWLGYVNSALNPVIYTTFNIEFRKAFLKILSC

| SMILES | Ki (D(2) dopamine receptor [1]) [nM] | ED50 (Mus musculus [2]) [mg/kg] | Reversal (Rattus norvegicus [3]) [%] | ED50 (Rattus norvegicus [4]) [mg/kg] | further results |
| --- | --- | --- | --- | --- | --- |
| Cn1cc([C@H]2CC[C@H](CCN3CCN(c4ccccn4)CC3)CC2)c2ccccc21 | 83 | > 30 |  |  |  |
| COc1ccc2[nH]cc([C@H]3CC[C@H](CCN4CCN(c5ccccn5)CC4)CC3)c2c1 | 29 | 2.2 | 88 | > 30 |  |
| c1ccc(N2CCN(CC[C@H]3CC[C@H](c4c[nH]c5ccccc54)CC3)CC2)cc1 | 124 | 13.9 |  |  | Reversal (Rattus norvegicus [5]): inactive |
| c1ccc(N2CCN(C[C@H]3CC[C@@H](c4c[nH]c5ccccc54)CC3)CC2)nc1 | 122 | 1.2 |  |  | inhibition in vivo at 30 mg/kg (Rattus norvegicus [6]): 1.8%; inhibition in vivo at 3 mg/kg (Rattus norvegicus [7]): 57% |
| c1ccc(N2CCN(C[C@H]3CC[C@H](c4c[nH]c5ccccc54)CC3)CC2)nc1 | 85 | 2.3 | 81 | 8.8 |  |
| Oc1ccc2[nH]cc(CCCCN3CC=C(c4ccccc4)CC3)c2c1 [ROXINDOLE] | 14 | 0.25 | 70 | 47.6 |  |
| Fc1ccc2[nH]cc([C@H]3CC[C@H](CCN4CCN(c5ccccn5)CC4)CC3)c2c1 | 110 | 9 | 100 |  | ED50 (Rattus norvegicus [8]): Stimulant |
| Fc1ccc(N2CCN(CC[C@H]3CC[C@H](c4c[nH]c5ccccc54)CC3)CC2)cc1 | 645 | > 30 |  |  |  |
| c1ccc(N2CCN(CC[C@H]3CC[C@@H](c4c[nH]c5ccccc54)CC3)CC2)nc1 | 139 | 4.7 | 60 | 12.2 |  |
| c1ccc(N2CCN(CC[C@H]3CC[C@H](c4c[nH]c5ccccc54)CC3)CC2)nc1 | 50 | 1.4 | 44 | 4.8 | Ki (D(4) dopamine receptor): 73 nM; Activity (Rattus norvegicus [9]): 100%; ED50 (Mus musculus [10]): > 30 mg/kg; Activity [11]: 38%; Ki (D(3) dopamine receptor): 29 nM; ED50 (Rattus norvegicus [12]): 6.6 mg/kg; Activity (Rattus norvegicus [13]): 33%; ED50 (Rattus norvegicus [14]): > 24 mg/kg; ED50 [15]: 1 mg/kg; Ki (D(2) dopamine receptor [16]): 2.6 nM |
| c1ccc(N2CCN([C@H]3CC[C@@H](c4c[nH]c5ccccc54)CC3)CC2)nc1 |  | > 30 |  |  |  |
| c1cnc(N2CCN(CC[C@H]3CC[C@H](c4c[nH]c5ccccc54)CC3)CC2)nc1 | 161 | 3.3 | 34 | 18.6 |  |
| C1=C(c2ccccc2)CC[C@H](CCN2CCN(c3ccccn3)CC2)C1 | 412 |  |  |  |  |
| C1=C(c2cccs2)CCN(CC[C@H]2CC[C@H](c3c[nH]c4ccccc43)CC2)C1 | 630 | 11.6 |  |  |  |
| C1=C(c2ccccc2)CCN(CC[C@H]2CC[C@H](c3c[nH]c4ccccc43)CC2)C1 | 8.7 | 7.2 |  | > 30 | Reversal (Rattus norvegicus [5]): inactive |
| C1=C(c2c[nH]c3ccccc23)CCC(CCN2CCN(c3ccccn3)CC2)C1 (centres undefined) | 270 |  |  |  |  |
| Oc1ccc2[nH]cc([C@H]3CC[C@H](CCN4CCN(c5ccccn5)CC4)CC3)c2c1 | 8.6 | 0.6 | 25 | > 30 |  |
| c1ccc(N2CCN([C@H]3CC[C@H](c4c[nH]c5ccccc54)CC3)CC2)nc1 | 457 | 1.2 | 38 | 13.7 |  |
| C1=C(c2ccccc2)CCN(CC[C@H]2CC[C@@H](c3c[nH]c4ccccc43)CC2)C1 | 28 | 10.5 | 5 |  |  |
